# High-throughput results as filed in PubChem.
# MC4R antag cAMP: blocks human MC4R cAMP signaling; P32245; MC4R-expressing cells, MTII-stimulated cAMP, LANCE TR-FRET; inhibition, % at 6.5 µM; 360,000 compounds, 0.48% hits; AID 540295;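 active = inhibition above its plate's cutoff, the mean of tested wells on that plate plus 3 SD, cut at about 29% in these data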;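 also: 0% = Melanotan II alone and 100% = Melanotan II plus saturating MCL0020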
# Target sequence (P32245 whole entry, looked up): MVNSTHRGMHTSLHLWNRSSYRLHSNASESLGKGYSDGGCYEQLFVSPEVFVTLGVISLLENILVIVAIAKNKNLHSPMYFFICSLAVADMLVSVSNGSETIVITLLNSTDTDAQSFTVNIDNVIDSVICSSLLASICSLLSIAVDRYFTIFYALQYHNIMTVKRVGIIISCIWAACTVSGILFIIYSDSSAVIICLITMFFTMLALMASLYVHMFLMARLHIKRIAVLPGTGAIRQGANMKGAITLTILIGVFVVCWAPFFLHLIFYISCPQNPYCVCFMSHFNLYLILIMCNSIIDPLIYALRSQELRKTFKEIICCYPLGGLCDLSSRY
#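 System: U2OS-MC4R stable cell line; Technique: Eu-cAMP/anti-cAMP TR-FRET, emission 671 nm; Repeats: single well per compound; Also added: Melanotan II; Dosing: one concentration, 6.5 µM nominal; Schedule: 30-min compound, 1-h challenge, 1-h detection, room temperature.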
# Myeloid diff MLP: myeloid differentiation induction | AID 624256 | ER-HoxA9 myeloid progenitors, lysozyme-GFP differentiation, flow cytometry | calls only at 10 µM | 360,000 compounds, 1% hits;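 active = normalized GFP-positive differentiation at or above the plate's own cutoff, the solvent-only control mean plus 3 SD; inconclusive = no clear call, values can overlap the other calls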;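 also: cells exposed to compound for four days before flow analysis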
# Exocytosis inh: lytic granule exocytosis inhibition. TALL-104 LAMP-1 surface exposure, flow cytometry; cells stimulated with thapsigargin and PMA. inhibition, % at 10 µM. 360,000 compounds, 0.66% hits. AID 651702;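 active = inhibition above about 55%, limit read from the data; inconclusive = no clear call, values can overlap the other calls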
# MC4R barr agon: agonists of human melanocortin 4 receptor (MC4R) beta-arrestin | P32245 | U2OS MC4R beta-arrestin complementation, luminescence; percent of melanotan II response, DMSO zero | activation, % at 8.9 µM | 360,000 compounds, 0.98% hits | AID 540308;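 active = activation above a per-plate cutoff, the mean activation of sample wells on that plate plus 3 SD, cut at about 8% in these data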
# EBI2 antag: antagonists of human EBI2 receptor; 360,000 compounds, 0.81% hits; inhibition, % at 5 µM; AID 651636; P32249; EBI2 beta-arrestin recruitment, luminescence, 7a,25-OHC stimulated; in the data active = inhibition above about 38%;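 also: enzyme fragment complementation signal reports receptor beta-arrestin coupling in cells; 0% = agonist plus DMSO wells and 100% = wells without agonist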
# EBI2 conf: EBI2 (human) antagonism, single concentration confirmation | 2,400 compounds, 29% hits | shares compounds with EBI2 antag | AID 651997 | inhibition, % at 5 µM | EBI2 beta-arrestin luminescence, 7a,25-OHC antagonism;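 active = inhibition of at least 50%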
# EBI2 ag: activates EBI2, counter-screen for EBI2 antagonists | shares compounds with EBI2 antag | EBI2-expressing cells, agonist mode, luminescence, 60 min; 0% vehicle, 100% 7α,25-dihydroxycholesterol control | 2,400 tested, under 10 active | activation, % at 5 µM;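 active = activation of at least 50%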
# bGal counter: beta-galactosidase inhibition counter-screen; shares compounds with EBI2 antag; purified beta-galactosidase, luminescent Galacton Star, 15 min; inhibition, % at 5 µM; 2,400 compounds, 1% hits;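 active = replicate-average signal at least 3 plate SD below neutral wells, shown as high inhibition, flagging enzyme-inhibiting false positives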;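 also: 0% = DMSO wells with enzyme and 100% = wells lacking enzyme; higher means stronger loss of beta-gal luminescence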
# * = called active by the depositor; i = inactive; ? = inconclusive; · = no result shown. Compounds with a hit are over-represented: about 3.7% of the library has one in this group of screens.
SMILES,MC4R antag cAMP,Myeloid diff MLP,Exocytosis inh,MC4R barr agon,EBI2 antag,EBI2 conf,EBI2 ag,bGal counter
Cc1cc(/C=C2\C(=O)NC(=O)N(c3ccc(Cl)cc3)C2=O)c(C)n1-c1cccc(C(=O)O)c1,2,i,1,0,-12,·,·,·
O=C(COc1ccc(Cl)cc1)N1CCN(C2CCCC2)CC1,4,i,1,-1,89*,67*,-1,-13
O=C(c1ccc(Cl)cc1)C1CCCN(Cc2ccc3nonc3c2)C1 (stereo not given),2,i,0,-2,3,·,·,·
Cc1ccc(O)c(C(=O)c2cc(C(=O)NCc3ccccc3)c(=O)n(Cc3ccccc3)c2)c1,2,i,14,-3,42*,16,0,3
Cc1ccc(OCC(=O)N2CCN(Cc3ccc([N+](=O)[O-])cc3)CC2)cc1,9,i,-3,-1,94*,71*,1,11
O=C(COc1ccc(Cl)cc1)N1CCN(Cc2ccccc2)CC1,15,i,-2,-1,91*,66*,-1,-5
CC(C)C1CN1CC(O)Cn1ccnc1[N+](=O)[O-] (stereo not given),·,i,-10,·,-7,·,·,·
Cc1ccc(OCC(=O)N2CCN(CC3CC4C=CC3C4)CC2)cc1 (stereo not given),2,i,-1,-2,84*,62*,-1,-5
CCOC(=O)c1cncn1[C@@H](C)c1ccccc1,-5,i,-10,2,56*,30,-1,2
COC(=O)C1=C(c2ccc(-c3ccccc3)c(F)c2)C[C@@H]2CC[C@H]1N2C(=O)NCCc1ccccc1,10,i,1,-1,44*,20,0,5
COC(=O)C1=C(c2ccccc2OCc2ccccc2)C[C@@H]2CC[C@H]1N2C(=O)NCc1ccc(N(C)C)cc1,21,i,0,0,5,·,·,·
COC(=O)C1=C(c2ccc(F)cc2OCc2ccccc2)C[C@@H]2CC[C@H]1N2C(=O)NCCOc1ccc(OC)cc1,12,i,-2,1,48*,40,0,0
CC(=O)Nc1ccc(OC(=O)N(C)c2ccc(C)cc2)cc1,15,i,6,0,-10,·,·,·
Cc1ccc(N(C)C(=O)Oc2ccc(C(=O)c3ccc(Cl)cc3)cc2)cc1,-4,i,0,0,78*,44,-1,-17
CCc1ccc(NC(=O)CN2CC(c3ccccc3)CC2=O)cc1 (stereo not given),-4,i,-5,-2,-18,·,·,·
COC(=O)C1=C(c2ccccc2OCc2ccccc2)C[C@@H]2CC[C@H]1N2C(=O)NCc1ccc(Cl)cc1,16,i,-2,2,44*,20,-1,-5
O=c1[nH]c(=S)[nH]c(O)c1/C=N/N1CCOCC1,7,i,-2,0,-11,·,·,·
CN1C[C@H](CO)C=C2c3cccc4[nH]cc(c34)C[C@H]21,-16,i,13,-1,-5,·,·,·
Cc1nn(C)cc1/C=C1/CC2C3CC=C4CC(O)CCC4(C)C3CCC2(C)C1=O (stereo not given),2,i,-1,1,11,·,·,·
OCC1CO1 (stereo not given),3,i,2,1,-5,·,·,·
CCOC(=O)[C@]12Cc3cc(OC)ccc3[C@H]1N(Cc1ccccc1)C(=O)c1cc(F)c(F)cc12,6,i,-10,-1,40*,23,-2,-8
COC(=O)C1=C(c2ccc(-c3ccccc3)c(F)c2)C[C@@H]2CC[C@H]1N2C(=O)NC1CCCCC1,19,i,-4,-1,43,·,·,·
Cn1ncc(Cl)c1C(=O)N1CCC2(CC1)OCCO2,2,i,2,-1,-10,·,·,·
C=C(C)[C@@H]1C2C(=O)O[C@H]1[C@H]1OC(=O)[C@@]34OC3C[C@]2(O)[C@@]14C (stereo not given in full),7,i,-7,-1,-2,·,·,·
CC(C)[C@H]1C(=O)O[C@@H]2CCN3CC=C(COC(=O)[C@](C)(O)[C@]1(C)O)[C@H]23,11,i,-12,-1,-10,·,·,·
SMILES,MC4R antag cAMP,Myeloid diff MLP,Exocytosis inh,MC4R barr agon,EBI2 antag,EBI2 conf,EBI2 ag,bGal counter
O=C(C1CCN(c2nc3ccc(Br)cc3s2)CC1)N1CCC2(CC1)OCCO2,6,i,2,1,56*,12,0,0
COC(=O)C1=C(c2ccc(-c3ccccc3)c(F)c2)C[C@@H]2CC[C@H]1N2C(=O)NCCOc1ccc(OC)cc1,20,i,16,0,54*,20,-2,-1
Cc1cc(C)c(NC2=NCCS2)cc1C,2,i,-6,0,-6,·,·,·
Cc1nc2cc(C(F)(F)F)ccc2n1C1CCN(Cc2nnnn2CCc2ccccc2)CC1,7,i,1,2,37*,45,1,3
COc1ccc(OCC(=O)N2CCN(Cc3ccc(SC)cc3)CC2)cc1,10,i,-2,1,71*,50*,0,-3
Cc1nc2cc(F)ccc2n1C1CCN(Cc2nnnn2CCc2ccccc2)CC1,3,i,-1,-1,17,·,·,·
Nc1cc(C(=O)Nc2ccccc2F)ccc1N1CC2CC(C1)c1cccc(=O)n1C2 (stereo not given),-5,i,10,1,-1,·,·,·
COc1ccc(OCC(=O)N2CCN(Cc3ccc4c(c3)OCO4)CC2)cc1,5,i,0,1,86*,59*,0,9
Cc1ccc(OCC(=O)N2CCN(Cc3ccc4c(c3)OCO4)CC2)cc1,2,i,-4,1,88*,61*,0,10
Cc1ccc(C)c(NC(=O)CCNC(=O)N2C[C@H]3C[C@@H](C2)c2cccc(=O)n2C3)c1,1,i,-6,1,0,·,·,·
COc1cc(OC)c(OC)cc1CN1CCN(C(=O)COc2ccc3ccccc3c2)CC1,-6,i,15,0,71*,41,-1,-11
CC(C)N(Cc1ccco1)/N=C/c1c(O)n(Cc2ccccc2)c(=O)[nH]c1=O,-6,i,-1,-3,7,·,·,·
COc1cccc(CN2CCN(C(=O)COc3ccc4ccccc4c3)CC2)c1,0,i,3,0,95*,74*,-1,-9
CCOc1cc(C=O)ccc1O,4,i,-4,0,-10,·,·,·
O=C(COc1ccccc1)N1CCN(CC2CC=CCC2)CC1 (stereo not given),3,i,?,1,68*,34,0,8
